Consider 8 molecules from paper PMC2612038 (Journal of molecular biology, 2008).

Entries after “also recorded” stand apart in the source; their conditions may differ. Read-outs that look alike come from different tables or passages of the source.

For data set [1] the following is noted: cited from earlier work.
Another data set deals with Hdm2-ABD (Homo sapiens, UniProt Q00987). The settings on record: cited from earlier work.
Data set [2] has as its system 15-residue peptide containing the H1 segment of Hdm2. As to conditions: cited from earlier work.
The subject of data set [3] is nucleoli of Arf-null NIH 3T3 mouse fibroblasts. As to the kind of experiment: Nucleolar localization after nuclear micro-injection. In kind it is cell-based. As to conditions: 0.5 mg/mL TR-A1-mini injected into nuclei; 33/42 cells; 4 hour recovery.
Data set [4] concerns Mdm2. Briefly: Nucleolar co-localization with endogenous Mdm2 after nuclear micro-injection. The format is cell-based, mouse. As to conditions: for cells with co-localization with Mdm2 in nucleoli: 0.5 mg/mL TR-A1-mini injected into nuclei, 4 hour recovery, anti-mdm2 2A10.
The subject of data set [5] is Arf-null NIH 3T3 mouse fibroblasts. Briefly: BrdU incorporation / cell cycle arrest assay after nuclear micro-injection. In kind it is cell-based. As to conditions: peptide 2–4 mg/ml, BrdU 10 μM, 8 hours, 3 independent experiments. On the technique in general: Dividing cells build labelled thymidine or BrdU into new DNA.
Data set [6] can be described thus: Sedimentation velocity AUC of the isolated polypeptide. The format is physicochemical. A digest of the protocol: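 Sedimentation velocity was run at 50,000 rpm and 20 °C, with Rayleigh interference scans every 1 min. Samples were dialysed into 10 mM sodium phosphate pH 6.0 with 10 mM NaCl (150 mM for high ionic strength), and the dialysate was the reference. Analysis used c(s) with maximum-entropy regularisation (p = 0.7, n = 100), with s from main-peak integration and weight-average f/f0. c(M) came from c(s). c(s, f/f0) used an f/f0 grid of 1.2–2.2 and s of 0.1–5 S.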

A short description of data set [7]: Pulsed magnetic field gradient/diffusion NMR of free Hdm2-ABD. In kind it is physicochemical. As to conditions: 1 mM 15N-Hdm2-ABD, 10 mM sodium phosphate, 10 mM NaCl, pH 6; dioxane standard. A digest of the protocol:
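Diffusion was recorded at 600 MHz on 1 mM 15N-Hdm2-ABD in 10 mM sodium phosphate, 10 mM NaCl, pH 6. A 15N-filtered BPP-MAXY-D sequence gave 1D spectra across gradient strengths of 1–60 G cm−1. Dioxane served as internal standard to normalise for solution conditions. Equivalent unfolded chain length was estimated from Rh = (2.21 ± 1.07)N^(0.57 ± 0.02).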

The nature of a further data set: Structure in isolation. The format is physicochemical. As to conditions: for structure in isolation: absence of oppositely charged partner. A digest of the protocol:
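Uniformly 13C/15N-labelled Hdm2-ABD (2 mM) was studied in 10 mM sodium phosphate, 10 mM NaCl, 0.01% azide, 6% D2O, pH 6.0, 25 °C. Backbone assignments came from HSQC, CT-HNCA, CT-HN(CO)CA, HNCACB and CBCA(CO)NH spectra, and side chains from C(CO)NH- and H(CCO)NH-TOCSY. 1H was referenced to external TSP, with 13C/15N referenced indirectly.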

For data set [8] the following is noted: cited from earlier work. The source holds these as a separate data set.
For data set [9], the system named is 15N-Hdm2-ABD. As to conditions: 3 equivalents; cited from earlier work.
The test system of the next data set is mouse fibroblasts. The settings on record: cited from earlier work.
The test system of data set [10] is Mdm2. The settings on record: cited from earlier work.
For data set [11], the system named is Hdm2-ABD lacking the H1 and/or H2 segments. Briefly: CD co-assembly of A1-mini with Hdm2-ABD lacking H1 and/or H2 segments. In kind it is binding, human. As to conditions: deletion of the H1 and/or H2 segments (Suppl. Fig. 1).
The subject of data set [12] is 15N-Hdm2-ABD. Briefly: 2D 1H-15N HSQC NMR of 15N-Hdm2-ABD with Arf peptide. The format is binding, human. The gist of the method: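 15N-Hdm2-ABD was expressed in E. coli in MOPS minimal medium with 15NH4Cl and purified. […] Combined shift perturbation: Δδ1H/15N = [(Δδ1HN)² + 0.0289·(Δδ15NH)²]^1/2, each difference taken as bound minus free.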
The next data set can be described thus: Solubility. The format is physicochemical. As to conditions: co-assemblies with Hdm2-ABD.
Data set [13] addresses Arf-binding domain of Hdm2 (Hdm2-ABD), residues 210-304 (human, UniProt Q00987 210-304). As to the kind of experiment: circular dichroism. For orientation: Circular dichroism is the unequal absorption of left and right circularly polarised light.
The mark [14] stands for this setting: 0.5 mM, 20 °C, 10 mM sodium phosphate pH 6.0, 10 mM NaCl, c(s) model.

Chain of Hdm2-ABD (Q00987 210-304): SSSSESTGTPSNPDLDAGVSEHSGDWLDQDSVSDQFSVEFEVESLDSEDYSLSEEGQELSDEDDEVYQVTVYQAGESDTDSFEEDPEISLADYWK
Chain of Arf-binding domain of Hdm2 (Hdm2-ABD), residues 210-304 (Q00987 210-304): as above

As to (AEAEAKAK)2, the self-assembly entry in data set [1] is “self-assembled into β-strand-rich structures with fibrilar characteristics”.
Take “residues 1-15 of p14^Arf: peptide corresponding to residues 1-15 of p14^Arf (MVRRFLVTLRIRRAC; UniProt Q8N726 1-15, looked up, fragment)”: the “irreversible assembly into bi-molecular oligomers with Hdm2-ABD” value with Hdm2-ABD is “irreversibly assembled into bi-molecular oligomers”. Besides, the “assembly with 15-residue H1 peptide of Hdm2” value in data set [2] is “irreversibly assembled into bi-molecular oligomers”.
As to “residues 1-15 of p19^Arf: peptide from the N-terminus of p19^Arf spanning residues 1-15 (MGRRFLVTVRIQRAG; UniProt Q64364 1-15, looked up, fragment)”, in the data set with Hdm2-ABD, the “binding to Hdm2-ABD” value is “bound to Hdm2-ABD”.
For the molecule N-CGGGGGRRFLVTVR-C [TR-A1-mini], the “injected cells with nucleolar localization” value in data set [3] worked out at 79%. Moreover, the “cells with co-localization with Mdm2 in nucleoli” value in the data set on Mdm2 [4] stood at 7%. For the same molecule, in the data set with Mdm2 [4] (Fig. 5, nuclear injection), the “cells with nucleoplasmic Mdm2 and nucleolar TR-A1-mini localization” value was found to be 93%. Further, in data set [5], the “inhibition of BrdU incorporation / cell cycle arrest” value was “did not inhibit the incorporation of bromo-deoxyuridine (BrdU) into DNA”.
Consider “Hdm2-ABD: Hdm2 domain spanning residues 210-304 (Arf-binding domain)”, for which, in data set [6] (setting [14]), the “frictional ratio (f/f0), isolated” value was determined as 2.18 and the “sedimentation coefficient (s), isolated” value is recorded as 1.0 S. The “molecular mass by AUC, isolated” value in data set [6] (0.5 mM, 20 °C, pH 6.0, 10 mM NaCl) is listed as ~ 10,900 Da. In data set [7], the “radius of hydration (Rh), free” value stood at 25.7 Å. Besides, in the data set “Structure in isolation”, the structure in isolation result is given as “intrinsically unstructured”. Moreover, the “secondary 13Cα chemical shift values (Δδ13Cα)” value in the data set “Structure in isolation” (free Hdm2-ABD, pH 6.0, 25 °C (Suppl. Fig. 7B)) was “close to zero”. In addition, the structure in isolation entry in data set [8] is listed as “intrinsically unstructured in isolation”.
For “mArf-N37: 37-residue intrinsically unstructured N-terminal fragment of p19^Arf (MGRRFLVTVRIQRAGRPLQERVFLVKFVRSRRPRTAS; UniProt Q64364 1-37, looked up, fragment)”, in the data set with Hdm2-ABD (1 molar equivalent of peptide), the “Hdm2-ABD concentration at which complete conversion to β-strand occurs” value is at least 10 µM. Further, in the data set with 15N-Hdm2-ABD [9], the “effect on 15N-Hdm2-ABD resonances” value was “broaden beyond detection”. Also, the cell cycle arrest entry in the data set with mouse fibroblasts is given as “exhibited cell cycle arrest activity in vivo”. Besides, the “p53-dependent cell cycle arrest” value in the data set on mouse fibroblasts (mouse fibroblasts) is “caused p53-dependent cell cycle arrest in mouse fibroblasts”. Besides, the “binding to Mdm2” value in the data set on Mdm2 [10] was “bound to Mdm2”. Besides, the “co-assembly with Mdm2 in nucleoli” value in the data set with Mdm2 [10] (in cells) is recorded as “co-assembled specifically with Mdm2 in nucleoli”. The structure in isolation entry in data set [8] was “intrinsically unstructured in isolation”.
`CC(C)C[C@H](NC(=O)[C@H](Cc1ccccc1)NC(=O)[C@H](CCCNC(=N)N)NC(=O)[C@H](CCCNC(=N)N)NC(=O)CN)C(=O)N[C@H](C(=O)N[C@H](C(=O)N[C@H](C(=O)N[C@@H](CCCNC(=N)N)C(=O)O)C(C)C)[C@@H](C)O)C(C)C` [A1-mini]: the “co-assembly with Hdm2-ABD deletion variants” value in [11] is “complete abrogation of co-assembly”. Further, the “sedimentation state, isolated” value in data set [6] (AUC, data not shown) is listed as “sedimented as a monomer”. Besides, the “Δδ13Cα, 1H-1H NOE and heteronuclear NOE differences of 15N-Hdm2-ABD” value in the data set on 15N-Hdm2-ABD [12] (absence vs presence of A1-mini, data not shown) is “significant differences in these parameters were not detected”. Also, the “1H-15N HSQC resonance intensities of 15N-Hdm2-ABD” value with 15N-Hdm2-ABD [12] (in presence of four-fold molar excess A1-mini (Suppl. Fig. 5B)) is listed as “significant reduction in the intensity; also recorded: reduced significantly”. For the same molecule, the “cells with co-localization with Mdm2 in nucleoli” value in the data set with Mdm2 [4] was 7%. Moreover, in data set [5], the “inhibition of BrdU incorporation / cell cycle arrest” value is “did not cause cell cycle arrest; also recorded: No significant differences in the percentage of cells undergoing DNA replication”. Besides, in the data set “Solubility”, the “solubility of peptide/Hdm2-ABD co-assemblies” value is on record as over 1 mM. Also, in “Structure in isolation”, the structure in isolation result was “intrinsically unstructured”.

B1: A1-mini, peptide of residues 2-10 of mouse Arf (p19Arf) (peptide)
peptide: GRRFLVTVR
Broadly, the Kd is the concentration at which binding is half-saturated. A low value points to a tighter complex. The molecule B1 displayed a dissociation constant Kd in data set [13] of about 200 µM.
